Experimental data published in ChEMBL document CHEMBL5107979, “Encoding BRAF inhibitor functions in protein degraders” (RSC Med Chem, 2022).
pIC50: −log10 of the molar value. The source made the active and inactive calls. The calls are words filed in the database; no cut-off is given here.

Experiments:
[1] = Plasma protein binding in human at 0.5 mg/ml by HPLC analysis; type: ADME, cell-free; conditions: read-out: PPB (converted)
In short: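 HSA column (50 × 3 mm, 5 μm), 30 °C; samples 0.5 mg/mL in MeCN/DMSO 9:1, 2 μL injected. 50 mM ammonium acetate pH 7.4 to 30% iPrOH gradient over 5.4 min, held to 18 min; 1.0 mL/min, UV 254 nm. Log retention times calibrated to ten reference drugs' logK (R² = 0.94), converted to %PPB.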

[2] = tested on: von Hippel-Lindau disease tumor suppressor/Serine/threonine-protein kinase B-raf (Homo sapiens), P15056+P40337 [V600E]; assay: Protac activity at VHL/BRAF V600E mutant degradation in human SK-MEL-28 cells harboring wild type NRAS assessed as remaining BRAF V600E level at 0.1 to 10 uM incubated for 4 hrs by densitometric analysis; type: cell-based; conditions: dose 0.1-10 µM
In short: (§1)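 SK-MEL-28 melanoma cells (STR-authenticated, mycoplasma-free) in DMEM + 10% FCS, 37°C, 5% CO2; 100,000 cells/well seeded, grown 48 h, then compound-treated as indicated. Lysis in D0.4 buffer (HEPES pH 7.5, 0.4 M KCl, Triton X-100, EDTA) with protease/phosphatase inhibitors. Lysates run on 4-12% Bis-Tris gels and blotted to PVDF. LI-COR imaging; BRAF densitometry normalised to loading control, expressed relative to DMSO.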

[3] = tested on: von Hippel-Lindau disease tumor suppressor/Serine/threonine-protein kinase B-raf (Homo sapiens), P15056+P40337 [V600E]; assay: Protac activity at VHL/BRAF V600E mutant degradation in human SK-MEL-28 cells harboring wild type NRAS assessed as remaining BRAF V600E level at 1 uM incubated for 4 hrs by densitometric analysis; type: cell-based; in short: as §1
SK-N-AS [4] = assay: Effect on ERK signalling pathway in human SK-N-AS harboring wild type BRAF/NRAS […] mutant assessed as BRAF level at 0.1 to 10 uM incubated upto 24 hrs by western blot analysis; type: functional, cell-based; conditions: dose 0.1-10 µM
In short: (§2)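 SK-N-AS neuroblastoma (NRAS mutant), DMEM/10% FCS, plated 100,000 cells/well, grown 48 h, then treated 4 h at indicated doses or 24 h at 10 μM. Lysed in HEPES pH 7.5/KCl/Triton buffer with protease and phosphatase inhibitors; SDS-PAGE, PVDF transfer, LI-COR imaging; densitometry normalised to loading control, relative to DMSO.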

[5] = Distribution coefficient, logD of compound at pH 7.4 by chromatographic method; type: physicochemical; conditions: octanol/water
In short: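 Chromatographic retention-time method at pH 7.4, calibrated against six reference drugs (atenolol, metoprolol, labetalol, diltiazem, triphenylene, permethrin) of known logD7.4 (R² = 0.99); mean analyte retention times converted via calibration line. At least two independent measurements per analyte.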

SK-N-AS [6] = assay: Effect on ERK signalling pathway in human SK-N-AS harboring wild type BRAF/NRAS […] mutant assessed as phosphorylated ERK level at 0.1 to 10 uM incubated upto 24 hrs by western blot analysis; type: functional, cell-based; conditions: dose 0.1-10 µM; in short: as §2
SK-MEL-28 [7] = assay: Inhibition of ERK signalling pathway in human SK-MEL-28 cells harboring BRAF V600E mutant/wild type NRAS assessed as reduction in phosphorylated ERK level at 0.1 to 10 uM incubated for 4 hrs by densitometric analysis; type: cell-based; conditions: dose 0.1-10 µM
In short: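 SK-MEL-28 melanoma in DMEM/10% FCS, plated 100,000 cells/well, grown 48 h, treated 4 h at indicated doses. Lysates (HEPES pH 7.5, 0.4 M KCl, 0.4% Triton X-100, protease/phosphatase inhibitors) immunoblotted on PVDF, imaged by LI-COR; densitometry normalised to loading control, relative to DMSO; mean of five independent repeats for dose-response.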

[8] = target: Serine/threonine-protein kinase B-raf (Homo sapiens, UniProt P15056, V600E); assay: Inhibition of BRAF V600E mutant (unknown origin) using MEK1 (K97R) as substrate in presence of [gamma-33P]ATP by radiometric assay
Sequence of Serine/threonine-protein kinase B-raf (P15056 2-766 V600E limits assumed): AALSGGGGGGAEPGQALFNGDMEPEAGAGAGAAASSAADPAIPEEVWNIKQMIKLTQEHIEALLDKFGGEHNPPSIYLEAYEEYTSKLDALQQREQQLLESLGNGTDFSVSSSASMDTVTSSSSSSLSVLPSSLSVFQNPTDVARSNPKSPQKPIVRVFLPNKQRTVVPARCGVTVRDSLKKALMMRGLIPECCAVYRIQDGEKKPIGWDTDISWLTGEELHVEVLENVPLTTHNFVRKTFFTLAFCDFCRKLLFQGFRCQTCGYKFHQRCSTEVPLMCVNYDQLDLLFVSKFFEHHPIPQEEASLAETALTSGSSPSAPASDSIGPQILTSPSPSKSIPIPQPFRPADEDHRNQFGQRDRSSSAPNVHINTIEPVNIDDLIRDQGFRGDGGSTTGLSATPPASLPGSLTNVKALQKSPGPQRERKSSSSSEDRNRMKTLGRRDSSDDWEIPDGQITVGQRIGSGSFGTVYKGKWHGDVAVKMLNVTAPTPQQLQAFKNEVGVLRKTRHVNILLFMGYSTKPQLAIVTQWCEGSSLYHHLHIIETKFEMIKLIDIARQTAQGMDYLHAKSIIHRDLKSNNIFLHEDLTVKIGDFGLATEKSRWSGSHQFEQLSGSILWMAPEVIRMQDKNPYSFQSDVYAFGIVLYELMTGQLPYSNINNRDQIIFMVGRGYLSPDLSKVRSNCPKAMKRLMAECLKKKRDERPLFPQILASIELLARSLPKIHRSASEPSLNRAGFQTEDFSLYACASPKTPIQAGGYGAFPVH

SK-MEL-28 [9] = assay: Anticancer activity against human SK-MEL-28 cells assessed as reduction in cell viability incubated for 120 hrs by CellTiter-Glo luminescent assay; type: functional, cell-based
In short: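 SK-MEL-28 in DMEM with 10% FCS, 37°C, 5% CO2; seeded 400 cells/well in 384-well plates. T0 CellTiter-Glo reading taken at 24 h on a parallel plate; compounds dispensed acoustically, 5 days incubation, then CellTiter-Glo luminescence. Normalised to DMSO; GI50 by four-parameter log(inhibitor) vs response fit; mean±s.d., n=3.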

[10] = tested on: von Hippel-Lindau disease tumor suppressor/Serine/threonine-protein kinase B-raf (Homo sapiens), P15056+P40337 [V600E]; assay: Protac activity at VHL/BRAF V600E mutant degradation in human SK-MEL-28 cells harboring wild type NRAS assessed as remaining BRAF V600E level at 10 uM incubated for 24 hrs by densitometric analysis; type: cell-based; in short: as §1

| SMILES | fraction unbound at 0.5 mg/ml [1] | Activity [2] | Remaining BRAF V600E level [3] [%] | Activity (SK-N-AS [4]) | chromatographic logD [5] | Activity (SK-N-AS [6]) | inhibition (SK-MEL-28 [7]) | pIC50 [8] | Activity (SK-MEL-28 [9]) | Activity [10] |
| --- | --- | --- | --- | --- | --- | --- | --- | --- | --- | --- |
| CCCS(=O)(=O)Nc1ccc(F)c(C(=O)c2c[nH]c3ncc(-c4ccc(N5CCN(CC(=O)N[C@H](C(=O)N6C[C@H](O)C[C@H]6C(=O)NCc6ccc(-c7scnc7C)cc6)C(C)(C)C)CC5)cc4)cc23)c1F | 0.04 | Active | 46 | Active | 2.9 | Active | – | – | – | – |
| CCCS(=O)(=O)Nc1ccc(F)c(C(=O)c2c[nH]c3ncc(-c4ccc(C(=O)NCCCCCCOCCCCCOCCCCC(=O)N[C@H](C(=O)N5C[C@H](O)C[C@H]5C(=O)NCc5ccc(-c6scnc6C)cc5)C(C)(C)C)cc4)cc23)c1F | 0.04 | – | > 95 | – | 3.7 | – | Active | 7.32 | – | – |
| CCN(C)S(=O)(=O)Nc1ccc(F)c(C(=O)c2c[nH]c3ncc(-c4ccc(N5CCN(CC(=O)N[C@H](C(=O)N6C[C@H](O)C[C@H]6C(=O)NCc6ccc(-c7scnc7C)cc6)C(C)(C)C)CC5)cc4)cc23)c1F | 0.04 | – | 52 | – | 3.2 | – | – | – | Active | Active |
| O=C1Nc2ccc(I)cc2C1=Cc1cc(Br)c(O)c(Br)c1 [GW305074X] | – | – | – | – | 2.3 | – | – | – | – | – |
| CCCS(=O)(=O)Nc1ccc(F)c(C(=O)c2c[nH]c3ncc(-c4ccc(C(=O)NCCOCCOCC(=O)N[C@H](C(=O)N5C[C@H](O)C[C@H]5C(=O)NCc5ccc(-c6scnc6C)cc5)C(C)(C)C)cc4)cc23)c1F | 0.05 | – | > 95 | – | 2.3 | – | Active | 8.07 | – | – |
| CCCS(=O)(=O)Nc1ccc(F)c(C(=O)c2c[nH]c3ncc(-c4ccc(CNC(=O)CCCCOCCOCCOCCOc5cc(-c6scnc6C)ccc5CNC(=O)[C@@H]5C[C@@H](O)CN5C(=O)[C@H](C(C)C)N5Cc6ccccc6C5=O)cc4)cc23)c1F | 0.04 | – | 77 | – | 2.7 | – | Active | 8.42 | – | – |
| CCCS(=O)(=O)Nc1ccc(F)c(C(=O)c2c[nH]c3ncc(-c4ccc(CNC(=O)CCCCOCCCCOCCCCOc5cc(-c6scnc6C)ccc5CNC(=O)[C@@H]5C[C@@H](O)CN5C(=O)[C@H](C(C)C)N5Cc6ccccc6C5=O)cc4)cc23)c1F | 0.04 | – | 77 | – | 3.6 | – | Active | 8.00 | – | – |
| CCCS(=O)(=O)Nc1ccc(F)c(C(=O)c2c[nH]c3ncc(-c4ccc(C(=O)NCCOCCOCCOCCOc5cc(-c6scnc6C)ccc5CNC(=O)[C@@H]5C[C@@H](O)CN5C(=O)[C@H](C(C)C)N5Cc6ccccc6C5=O)cc4)cc23)c1F | 0.04 | – | 73 | – | 2.5 | – | Active | 8.47 | – | – |
| CCCS(=O)(=O)Nc1ccc(F)c(C(=O)c2c[nH]c3ncc(-c4ccc(C(=O)NCCOCCOCCOCCCCC(=O)N[C@H](C(=O)N5C[C@H](O)C[C@H]5C(=O)NCc5ccc(-c6scnc6C)cc5)C(C)(C)C)cc4)cc23)c1F | 0.05 | – | > 95 | – | 2.4 | – | Active | 9.51 | – | – |
| CCN(C)S(=O)(=O)Nc1ccc(F)c(C(=O)c2c[nH]c3ncc(-c4cnc(N5CCN(CC(=O)N[C@H](C(=O)N6C[C@H](O)C[C@H]6C(=O)N[C@@H](C)c6ccc(-c7scnc7C)cc6)C(C)(C)C)CC5)nc4)cc23)c1F | 0.04 | – | > 95 | – | 3.2 | – | – | – | – | – |
